This is an account of results in ChEMBL document CHEMBL3259614, “Design, synthesis, and structure-activity relationship studies of novel fused heterocycles-linked triazoles with good activity and water solubility” (J Med Chem, 2014).

≈ marks a conversion by molar mass, not a printed value.

One assay concerns Candida parapsilosis. The assay is described as follows: Antimicrobial activity against Candida parapsilosis 22019 after 24 hrs by serial dilution method. Type of assay: functional. The note with it: Lodderomyces parapsilosis, 22019, 24 h. In a few lines: (§1)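 Broth serial dilution MIC in 96-well plates following NCCLS/CLSI methods. Compounds were dissolved in DMSO and serially diluted in growth medium, with incubation at 35 °C. […] C. parapsilosis 22019 served as the quality-control strain in each assay.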
In general, MIC refers to the lowest concentration that inhibits growth of the organism. Higher therefore signals a less susceptible organism. As to `C[C@@H](N1CCc2nc(-c3cccs3)sc2C1)[C@](O)(Cn1cncn1)c1ccc(F)cc1F`, the MIC came to 1 µg/mL (≈ 2.11 µM).

In turn, `C[C@@H](N1CCc2nc(-c3ccco3)sc2C1)[C@](O)(Cn1cncn1)c1ccc(F)cc1F` showed an MIC of 1 µg/mL (≈ 2.19 µM).

With `C[C@@H](N1CCc2nc(-c3ccncc3)sc2C1)[C@](O)(Cn1cncn1)c1ccc(F)cc1F`, 0.125 µg/mL (≈ 0.267 µM) was the least that counted as inhibitory (MIC).

As for `C[C@@H](N1CCc2nc(-c3cncc(F)c3)sc2C1)[C@](O)(Cn1cncn1)c1ccc(F)cc1F`, the MIC was 0.25 µg/mL (≈ 0.514 µM).

`C[C@@H](N1CCc2nc(-c3cncc(C#N)c3)sc2C1)[C@](O)(Cn1cncn1)c1ccc(F)cc1F` showed an MIC of 0.25 µg/mL (≈ 0.507 µM).

In turn, `C[C@@H](N1CCc2nc(-c3ccc(C#N)nc3)sc2C1)[C@](O)(Cn1cncn1)c1ccc(F)cc1F` showed an MIC of 0.25 µg/mL (≈ 0.507 µM).

`C[C@@H](N1CCc2nc(-c3ccc(F)nc3)sc2C1)[C@](O)(Cn1cncn1)c1ccc(F)cc1F` returned a minimum inhibitory concentration (MIC) of 0.25 µg/mL (≈ 0.514 µM).

The compound `COc1ccc(-c2nc3c(s2)CN([C@H](C)[C@](O)(Cn2cncn2)c2ccc(F)cc2F)CC3)cn1` displayed an MIC of 0.5 µg/mL (≈ 1 µM). This MIC lies about 2-fold higher than the previous one.

The next assay relates to Candida albicans. The assay is described as follows: Antimicrobial activity against Candida albicans Y0109 after 24 hrs by serial dilution method. The settings on record: Y0109, 24 h. Format: functional. Put shortly: as §1
For `C[C@@H](N1CCc2nc(-c3cccs3)sc2C1)[C@](O)(Cn1cncn1)c1ccc(F)cc1F`, the MIC was 0.25 µg/mL (≈ 0.528 µM).

In the case of `C[C@@H](N1CCc2nc(-c3ccco3)sc2C1)[C@](O)(Cn1cncn1)c1ccc(F)cc1F`, the MIC stood at 1 µg/mL (≈ 2.19 µM).

Turning to `C[C@@H](N1CCc2nc(-c3ccncc3)sc2C1)[C@](O)(Cn1cncn1)c1ccc(F)cc1F`, inhibition of growth (MIC) required 0.0312 µg/mL (≈ 0.0667 µM).

Take `C[C@@H](N1CCc2nc(-c3cncc(F)c3)sc2C1)[C@](O)(Cn1cncn1)c1ccc(F)cc1F`: the MIC was found to be 0.125 µg/mL (≈ 0.257 µM).

As to `C[C@@H](N1CCc2nc(-c3cncc(C#N)c3)sc2C1)[C@](O)(Cn1cncn1)c1ccc(F)cc1F`, the MIC came to 0.25 µg/mL (≈ 0.507 µM).

Consider `C[C@@H](N1CCc2nc(-c3ccc(C#N)nc3)sc2C1)[C@](O)(Cn1cncn1)c1ccc(F)cc1F`, for which 0.0625 µg/mL (≈ 0.127 µM) was the least that counted as inhibitory (MIC).

In turn, `C[C@@H](N1CCc2nc(-c3ccc(F)nc3)sc2C1)[C@](O)(Cn1cncn1)c1ccc(F)cc1F` displayed an MIC of 0.125 µg/mL (≈ 0.257 µM).

As for `COc1ccc(-c2nc3c(s2)CN([C@H](C)[C@](O)(Cn2cncn2)c2ccc(F)cc2F)CC3)cn1`, 0.25 µg/mL (≈ 0.501 µM) was the least that counted as inhibitory (MIC).

The test system of another assay is Candida albicans. Nature of the assay: Antimicrobial activity against Candida albicans SC5314 after 24 hrs by serial dilution method. Type of assay: functional. The settings on record: SC5314, 24 h. Put shortly: as §1
The compound `C[C@@H](N1CCc2nc(-c3cccs3)sc2C1)[C@](O)(Cn1cncn1)c1ccc(F)cc1F` yielded an MIC of 0.25 µg/mL (≈ 0.528 µM).

Regarding `C[C@@H](N1CCc2nc(-c3ccco3)sc2C1)[C@](O)(Cn1cncn1)c1ccc(F)cc1F`, inhibition of growth (MIC) required 0.25 µg/mL (≈ 0.546 µM).

As to `C[C@@H](N1CCc2nc(-c3ccncc3)sc2C1)[C@](O)(Cn1cncn1)c1ccc(F)cc1F`, the lowest concentration to inhibit growth (MIC) was 0.0312 µg/mL (≈ 0.0667 µM). Against the preceding compound, the MIC is about 8-fold lower.

The compound `C[C@@H](N1CCc2nc(-c3cncc(F)c3)sc2C1)[C@](O)(Cn1cncn1)c1ccc(F)cc1F` showed an MIC of 0.125 µg/mL (≈ 0.257 µM).

For the compound `C[C@@H](N1CCc2nc(-c3cncc(C#N)c3)sc2C1)[C@](O)(Cn1cncn1)c1ccc(F)cc1F`, inhibition of growth (MIC) required 0.125 µg/mL (≈ 0.253 µM).

For the compound `C[C@@H](N1CCc2nc(-c3ccc(C#N)nc3)sc2C1)[C@](O)(Cn1cncn1)c1ccc(F)cc1F`, the MIC was found to be 0.0625 µg/mL (≈ 0.127 µM).

`C[C@@H](N1CCc2nc(-c3ccc(F)nc3)sc2C1)[C@](O)(Cn1cncn1)c1ccc(F)cc1F` gave an MIC of 0.0625 µg/mL (≈ 0.128 µM).

On to `COc1ccc(-c2nc3c(s2)CN([C@H](C)[C@](O)(Cn2cncn2)c2ccc(F)cc2F)CC3)cn1`, for which the lowest concentration to inhibit growth (MIC) was 0.25 µg/mL (≈ 0.501 µM).

The subject of another assay is Aspergillus fumigatus. The assay is described as follows: Antimicrobial activity against Aspergillus fumigatus 7544 after 48 hrs by serial dilution method. Type of assay: functional. The settings on record: Aspergillus fumigatus, 7544, 48 h. In a few lines:
as §1
`C[C@@H](N1CCc2nc(-c3cccs3)sc2C1)[C@](O)(Cn1cncn1)c1ccc(F)cc1F` yielded an MIC of 8 µg/mL (≈ 16.9 µM).

`C[C@@H](N1CCc2nc(-c3ccco3)sc2C1)[C@](O)(Cn1cncn1)c1ccc(F)cc1F` yielded an MIC of 8 µg/mL (≈ 17.5 µM).

As for `C[C@@H](N1CCc2nc(-c3ccncc3)sc2C1)[C@](O)(Cn1cncn1)c1ccc(F)cc1F`, the MIC was 4 µg/mL (≈ 8.54 µM).

For `C[C@@H](N1CCc2nc(-c3cncc(F)c3)sc2C1)[C@](O)(Cn1cncn1)c1ccc(F)cc1F`, the MIC stood at 8 µg/mL (≈ 16.4 µM). Compared with the last compound, the MIC is about 2-fold higher.

The compound `C[C@@H](N1CCc2nc(-c3cncc(C#N)c3)sc2C1)[C@](O)(Cn1cncn1)c1ccc(F)cc1F` yielded an MIC of 8 µg/mL (≈ 16.2 µM).

Regarding `C[C@@H](N1CCc2nc(-c3ccc(C#N)nc3)sc2C1)[C@](O)(Cn1cncn1)c1ccc(F)cc1F`, the MIC is 8 µg/mL (≈ 16.2 µM).

With `C[C@@H](N1CCc2nc(-c3ccc(F)nc3)sc2C1)[C@](O)(Cn1cncn1)c1ccc(F)cc1F`, the MIC turned out to be 8 µg/mL (≈ 16.4 µM).

`COc1ccc(-c2nc3c(s2)CN([C@H](C)[C@](O)(Cn2cncn2)c2ccc(F)cc2F)CC3)cn1` came in with an MIC of 16 µg/mL (≈ 32.1 µM).

The next assay deals with Cryptococcus neoformans. Nature of the assay: Antimicrobial activity against Cryptococcus neoformans 32609 after 72 hrs by serial dilution method. Format: functional. The settings on record: Cryptococcus neoformans, 32609, 72 h. Put shortly:
as §1
Consider `C[C@@H](N1CCc2nc(-c3cccs3)sc2C1)[C@](O)(Cn1cncn1)c1ccc(F)cc1F`, for which 0.5 µg/mL (≈ 1.06 µM) was the least that counted as inhibitory (MIC).

The compound `C[C@@H](N1CCc2nc(-c3ccco3)sc2C1)[C@](O)(Cn1cncn1)c1ccc(F)cc1F` registered a minimal inhibitory concentration (MIC) of 0.5 µg/mL (≈ 1.09 µM).

In the case of `C[C@@H](N1CCc2nc(-c3ccncc3)sc2C1)[C@](O)(Cn1cncn1)c1ccc(F)cc1F`, 0.125 µg/mL (≈ 0.267 µM) was the least that counted as inhibitory (MIC).

As to `C[C@@H](N1CCc2nc(-c3cncc(F)c3)sc2C1)[C@](O)(Cn1cncn1)c1ccc(F)cc1F`, the minimum inhibitory concentration (MIC) was found to be 0.125 µg/mL (≈ 0.257 µM).

The compound `C[C@@H](N1CCc2nc(-c3cncc(C#N)c3)sc2C1)[C@](O)(Cn1cncn1)c1ccc(F)cc1F` displayed an MIC of 0.25 µg/mL (≈ 0.507 µM).

The compound `C[C@@H](N1CCc2nc(-c3ccc(C#N)nc3)sc2C1)[C@](O)(Cn1cncn1)c1ccc(F)cc1F` came in with an MIC of 0.25 µg/mL (≈ 0.507 µM).

`C[C@@H](N1CCc2nc(-c3ccc(F)nc3)sc2C1)[C@](O)(Cn1cncn1)c1ccc(F)cc1F` showed an MIC of 0.125 µg/mL (≈ 0.257 µM).

Take `COc1ccc(-c2nc3c(s2)CN([C@H](C)[C@](O)(Cn2cncn2)c2ccc(F)cc2F)CC3)cn1`: the MIC was 0.25 µg/mL (≈ 0.501 µM).

A further assay deals with Nakaseomyces glabratus. The assay is described as follows: Antimicrobial activity against Candida glabrata 537 after 24 hrs by serial dilution method. Type of assay: functional. The settings on record: Nakaseomyces glabratus, 537, 24 h. Put shortly: as §1
`C[C@@H](N1CCc2nc(-c3cccs3)sc2C1)[C@](O)(Cn1cncn1)c1ccc(F)cc1F` had an MIC of 0.5 µg/mL (≈ 1.06 µM).

As to `C[C@@H](N1CCc2nc(-c3ccco3)sc2C1)[C@](O)(Cn1cncn1)c1ccc(F)cc1F`, the MIC came to 0.5 µg/mL (≈ 1.09 µM).

In turn, `C[C@@H](N1CCc2nc(-c3ccncc3)sc2C1)[C@](O)(Cn1cncn1)c1ccc(F)cc1F` registered an MIC of 0.125 µg/mL (≈ 0.267 µM). Compared with the last compound, the MIC is about 4-fold lower.

`C[C@@H](N1CCc2nc(-c3cncc(F)c3)sc2C1)[C@](O)(Cn1cncn1)c1ccc(F)cc1F` showed an MIC of 0.125 µg/mL (≈ 0.257 µM).

Compound `C[C@@H](N1CCc2nc(-c3cncc(C#N)c3)sc2C1)[C@](O)(Cn1cncn1)c1ccc(F)cc1F` registered an MIC of 0.5 µg/mL (≈ 1.01 µM).

`C[C@@H](N1CCc2nc(-c3ccc(C#N)nc3)sc2C1)[C@](O)(Cn1cncn1)c1ccc(F)cc1F`: 0.5 µg/mL (≈ 1.01 µM) was the least that counted as inhibitory (MIC).

`C[C@@H](N1CCc2nc(-c3ccc(F)nc3)sc2C1)[C@](O)(Cn1cncn1)c1ccc(F)cc1F`: 0.125 µg/mL (≈ 0.257 µM) was the least that counted as inhibitory (MIC).

Regarding `COc1ccc(-c2nc3c(s2)CN([C@H](C)[C@](O)(Cn2cncn2)c2ccc(F)cc2F)CC3)cn1`, the MIC is 0.5 µg/mL (≈ 1 µM). This MIC is about 4-fold higher than that of the compound before.
